Data set [1] deals with TAg-dependent DNA replication. Briefly: TAg-dependent DNA replication assay. It counts as biochemical, SV40. As to conditions: HeLa cell lysate, radiolabelled nucleotides. The gist of the method:
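TAg recruits replication machinery from HeLa cell lysate to copy a reporter plasmid carrying the SV40 origin, incorporating trace radiolabelled nucleotides over time. Test compound added at 30, 100 and 300 µM.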

In a further data set the test system is SV40 virus. Briefly: Cytoprotection assay with SV40 virus in BSC-40 cells. As to conditions: 50 μM, BSC-40 cells + SV40, 120 h. The format is cell-based.
The test system of data set [2] is Hydroxyprostaglandin dehydrogenase 15-(NAD) isoform 1. Conditions: PubChem; cited from earlier work.
For data set [3], the system named is Phosphopantetheinyl transferase. As to conditions: PubChem; cited from earlier work.
The subject of the next data set is Aldehyde dehydrogenase 1. As to conditions: PubChem; cited from earlier work.
Data set [4] has as its system Microtubule-associated protein tau. As to conditions: PubChem, tau aggregation; cited from earlier work.
Another data set has as its system Mint1. Conditions: PubChem; cited from earlier work.
The test system of data set [5] is Nuclear receptor ROR-gamma. As to conditions: PubChem; cited from earlier work.
Data set [6] concerns the target SV40 large T antigen ATPase activity (Simian virus 40, UniProt P03070). Put plainly: SV40 TAg ATPase primary assay. It counts as biochemical. As to conditions: 1% DMSO; for IC50: 1536-well, ADP Hunter, 1 mM ATP. The gist of the method:
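Purified TAg (10.8 ng/well, added from 14.4 ng/µL) in 100 mM Tris-HCl pH 7.4, 20 mM KCl, 6 mM MgCl2, 0.1 mg/mL BSA; control added before enzyme, preincubated 30 min ambient; 5 mM ATP stock added, 120 min ambient; 1.25 µL reaction. ADP Hunter fluorescence, ex/em 530/590 nm bottom read. % inhibition normalized to median enzyme control and high-dose control wells.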

For another data set, the system named is BSC-40 cells. Put plainly: Cytotoxicity in BSC-40 cells. As to conditions: cells + compound only, 5 days. The format is cell-based, African green monkey.
The nature of data set [7]: Compound aggregation in steady-state ATP assays. It counts as physicochemical. Conditions: 20-μL steady-state ATP assay; previously observed in the laboratory.
The next data set relates to TAg. Conditions: read-out: IC50 for MAL2-11B; ref 21 (Huryn et al.); cited from earlier work.

The term IC50 denotes the point on the concentration scale where inhibition reaches its midpoint.

SMILES strings stand for the structures. Where “and” joins values, the source holds several entries; their conditions need not be identical. Equal entries are not always repeated. Where two headings read alike, the source gives them in different places.

SV40 large T antigen ATPase activity, sequence (P03070 whole entry): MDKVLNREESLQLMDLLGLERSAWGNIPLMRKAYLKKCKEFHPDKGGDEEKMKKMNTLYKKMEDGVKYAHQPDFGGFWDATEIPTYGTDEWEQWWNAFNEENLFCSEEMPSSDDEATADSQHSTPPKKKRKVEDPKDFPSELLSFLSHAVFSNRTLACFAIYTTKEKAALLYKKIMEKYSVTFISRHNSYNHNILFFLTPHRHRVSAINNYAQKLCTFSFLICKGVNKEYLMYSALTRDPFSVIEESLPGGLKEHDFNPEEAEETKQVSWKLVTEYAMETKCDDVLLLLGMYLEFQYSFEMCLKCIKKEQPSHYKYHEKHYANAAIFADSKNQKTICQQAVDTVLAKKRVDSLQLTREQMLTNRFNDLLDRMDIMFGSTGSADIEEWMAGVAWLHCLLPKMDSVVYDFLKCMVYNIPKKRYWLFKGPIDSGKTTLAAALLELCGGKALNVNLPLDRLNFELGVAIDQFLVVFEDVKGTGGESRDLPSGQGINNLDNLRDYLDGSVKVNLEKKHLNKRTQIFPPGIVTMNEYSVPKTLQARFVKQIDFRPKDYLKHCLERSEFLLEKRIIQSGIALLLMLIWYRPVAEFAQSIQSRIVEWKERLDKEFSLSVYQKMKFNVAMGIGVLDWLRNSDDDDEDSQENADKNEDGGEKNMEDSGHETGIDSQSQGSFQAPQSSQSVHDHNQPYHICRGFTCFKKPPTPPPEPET

As to `ClC(Cl)(c1nnnn1-c1ccccc1)c1nnnn1-c1ccccc1` [SID 85281215], the “effect on TAg-dependent DNA replication at 300 μM” value in data set [1] is on record as “DNA replication was absent”. In addition, the “sustained cell viability in the cytoprotection assay” value in the data set on SV40 virus came to 16%. Besides, the “identified as hit (inhibitor) against target” value (from here on “identified as hit (inhibitor)”) in data set [2] is recorded as “Hydroxyprostaglandin dehydrogenase 15-(NAD) isoform 1”; in data set [3], “Phosphopantetheinyl transferase”; in the data set with Aldehyde dehydrogenase 1, “Aldehyde dehydrogenase 1”; in data set [4], “Microtubule-associated protein tau”; with Mint1, “Mint1”; in data set [5] it was “Nuclear receptor ROR-gamma”.
In the case of `Nc1nc2ccc(S(=O)(=O)N3CCCCC3)cc2s1` [SID 85281217], the “identified as hit (inhibitor)” value is listed as “Hydroxyprostaglandin dehydrogenase 15-(NAD) isoform 1” in data set [2]; “Phosphopantetheinyl transferase” in data set [3]; “Aldehyde dehydrogenase 1” in the data set on Aldehyde dehydrogenase 1; “Microtubule-associated protein tau” in data set [4]; “Mint1” in the data set with Mint1.
On to `CC(C)(c1ccc(O)cc1)c1ccc(O)cc1` [SID 92277586, Bisphenol A], for which the IC50 in data set [6] (IC50, inhibition of TAg ATPase activity in the primary assay) was 41 µM and 41.4 µM. Further, the “effect on TAg-dependent DNA replication at 100 μM” value in data set [1] (100 μM) was “some inhibition”. For the same compound, the “effect on TAg-dependent DNA replication at 300 μM” value in data set [1] is recorded as “complete inhibition”. Also, the “TC50 (50% toxic concentration)” value with BSC-40 cells stood at 7.94 µM.
For `CC1=C(C(=O)OCc2ccccc2)C(c2ccc(-c3ccccc3)cc2)NC(=O)N1CCCCCC(=O)O` (stereo not shown) [MAL2-11B, reference compound], the “inhibition of TAg activity” value in [6] (MAL2-11B at 100 μM final, average) is 80%. For the same compound, the IC50 in data set [6] (read-out: IC50, inhibition of TAg ATPase activity in the primary assay) is 19.5 µM; in the data set on TAg, 50 µM. Moreover, in [7], the “final concentration at which compound aggregation was observed” value is > 300 µM.
As to `Cc1cc(C)c2c(=O)n(CC(=O)Nc3cccc(Cl)c3C)sc2n1` [SID 85281218], the “identified as hit (inhibitor)” value in data set [3] is “Phosphopantetheinyl transferase”; in data set [4] it was “Microtubule-associated protein tau”; with Mint1 it was “Mint1”; in [5] it was “Nuclear receptor ROR-gamma”.

The record behind these values is publication PMC3731742 (Journal of biomolecular screening, 2011).
